The values that follow come from ChEMBL document CHEMBL3102846 (Eur J Med Chem, 2014).

The nature of series [1]: Inhibition of Wnt3A/beta-catenin signaling in HEK293 cells at 5 uM after 24 hrs by firefly/renilla dual luciferase reporter gene assay relative to vehicle-treated control. The following applies: Homo sapiens. More on the design: scale not given: the % may be the effect or the level left. Format: cell-based. An outline of the steps: (§1)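 HEK293T cells were co-transfected with TOPglow (or FOPglow) plus pCMV Renilla. At 20 h they were reseeded at 18×10^3/well and treated for 24 h with Wnt-3A conditioned medium (from L-Wnt-3A cells) plus analogs (0.01–20 µM; DMSO ≤0.1%). Firefly/Renilla dual-luciferase ratios were expressed as % of DMSO under Wnt-3A. EC50 was taken from sigmoidal concentration–response fits; three independent experiments.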

Series [2] in a line: Inhibition of Wnt3A/beta-catenin signaling in HEK293 cells at 1 uM after 24 hrs by firefly/renilla dual luciferase reporter gene assay relative to vehicle-treated control. The following applies: Homo sapiens. More on the design: scale not given: the % may be the effect or the level left. Format: cell-based. The method, boiled down:
as §1

A short description of series [3]: Inhibition of Wnt3A/beta-catenin signaling in HEK293 cells at 20 uM after 24 hrs by firefly/renilla dual luciferase reporter gene assay relative to vehicle-treated control. The class given is cell-based. More on the design: scale not given: the % may be the effect or the level left. The following applies: Homo sapiens. The method, boiled down:
as §1

Series [4] in a line: Inhibition of Wnt3A/beta-catenin signaling in HEK293 cells at 10 uM after 24 hrs by firefly/renilla dual luciferase reporter gene assay relative to vehicle-treated control. Format: cell-based. Also on record: scale not given: the % may be the effect or the level left. The following applies: Homo sapiens. The method, boiled down:
as §1

The nature of series [5]: Inhibition of Wnt3A/beta-catenin signaling in HEK293 cells after 24 hrs by firefly/renilla dual luciferase reporter gene assay relative to curcumin. The following applies: Homo sapiens. The class given is cell-based. An outline of the steps:
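EC50s came from the HEK293T TOPglow/Renilla dual-luciferase assay with Wnt-3A conditioned medium and 24 h compound exposure (0.01–20 µM), using sigmoidal fits; three independent experiments.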

The nature of series [6]: Inhibition of Wnt3A/beta-catenin signaling in HEK293 cells after 24 hrs by firefly/renilla dual luciferase reporter gene assay. Format: cell-based. The following applies: Homo sapiens, HEK293, 24 h. The method, boiled down: as §1
Series [7] can be described thus: Inhibition of Wnt3A/beta-catenin signaling-mediated Tcf4 transcriptional activity in human HEK293T cells at dual luciferase reporter gene assay EC50 after 24 hrs by FOPglow reporter gene assay. More on the design: scale not given: the % may be the effect or the level left.
The next series concerns HEK293T (human). The experiment in a line: Cytotoxicity against human HEK293T cells at dual luciferase reporter gene assay EC50 after 24 hrs by MTS assay.

Turning to `COc1cccc(/C=C/C(=O)/C=C/c2cccc(OC)c2)c1`, the activity in series [1] amounted to 114%; in series [2] it was 100%; in series [3], 103%; in series [4], 103%.

As to `O=C1/C(=C/c2ccc(F)cc2)CCC/C1=C\c1ccc(F)cc1`, the activity in series [1] came to 65.2%; in series [2], 70.3%; in series [3], 60.2%; in series [4], 61.6%.

On to `COc1cccc(/C=C/C(=O)c2cccc(OC)c2)c1`, for which the activity was 108% in series [1], 107% in series [2], 72.9% in series [3] and 111% in series [4].

Take `COc1cc(/C=C2\CC/C(=C\c3ccc(O)c(OC)c3)C2=O)ccc1O`: the activity in series [1] came out at 54.1%; in series [2] it was 91.6%; in series [3], 13.3%; in series [4] it was 37.5%; in series [7], 90.8%. In series [5], this compound yielded a fold change (FC) of 3.5. The same compound returned a 50% effective concentration (EC50) in series [6] of 5.9 µM.

Take `COc1cc(/C=C/C(=O)/C=C/c2ccc(O)c(OC)c2)ccc1O`: the activity in series [1] came to 111%; in series [2], 118%; in series [3], 90.4%; in series [4], 110%.

Turning to `O=C(/C=C/c1ccc(O)cc1)CC(=O)/C=C/c1ccc(O)cc1`, the activity in series [1] turned out to be 77.7%; in series [2] it was 100%; in series [3], 69.1%; in series [4], 72.5%.

Take `COc1ccc(/C=C/C(=O)/C=C/c2ccc(OC)c(OC)c2)cc1OC`: the activity in series [1] amounted to 108%; in series [2], 107%; in series [3], 103%; in series [4], 109%.

On to `COc1ccc(/C=C/C(=O)c2ccc(OC)c(O)c2)cc1O`, for which the activity worked out at 53.9% in series [1]; 95.7% in series [2]; 25.7% in series [3]; 42% in series [4]; 131% in series [7]. The compound further came in with a fold change (FC) in series [5] of 5.3. Further, the EC50 in series [6] is 3.9 µM. Also, the Activity with HEK293T (human) is given as 87.2%.

As for `COc1ccc(/C=C2\CCC/C(=C\c3ccc(OC)c(OC)c3)C2=O)cc1OC`, the activity in series [1] was determined as 64.3%; in series [2] it was 97.7%; in series [3], 40.8%; in series [4], 62.8%; in series [7], 104%. In addition, the fold change (FC) in series [5] was found to be 1.3. In addition, a half-maximal effect in series [6] (EC50) was put at 15.9 µM. The Activity in the series with HEK293T (human) stood at 62.1%.

Take `COc1cccc(/C=C/C(=O)/C=C(O)/C=C/c2cccc(OC)c2)c1`: the activity in series [1] was 107%; in series [2], 97.7%; in series [3], 101%; in series [4], 108%.

In the case of `O=C1/C(=C/c2ccc(F)cc2)CC/C1=C\c1ccc(F)cc1`, the activity came out at 112% in series [1], 120% in series [2], 108% in series [3] and 105% in series [4].

On to `O=C1/C(=C/c2cccc(F)c2)CC/C1=C\c1cccc(F)c1`, for which the activity in series [1] was 119%; in series [2] it was 124%; in series [3], 103%; in series [4], 109%.

As for `COc1ccc(/C=C/C(=O)c2ccc(OC)c(OC)c2)cc1OC`, the activity was determined as 86.6% in series [1], 95% in series [2], 41.6% in series [3] and 60.3% in series [4].

Turning to `O=C(/C=C/c1ccc(F)c(F)c1)c1ccc(F)c(F)c1`, the activity is 112% in series [1], 117% in series [2], 59.1% in series [3] and 90.2% in series [4].

Regarding `O=C(/C=C/c1ccccc1)c1ccccc1` [CHALCONE], the activity is 90.6% in series [1]; 102% in series [2]; 18.9% in series [3]; 69% in series [4]; 112% in series [7]. This compound also yielded a fold change (FC) in series [5] of 1.9. Further, the response in series [6] was half-maximal at 11 µM (EC50).

Regarding `O=C1/C(=C/c2ccccc2F)CCC/C1=C\c1ccccc1F`, the activity in series [1] came to 21.9%; in series [2] it was 57.7%; in series [3], 20.9%; in series [4], 14.5%; in series [7], 93%. This compound gave a fold change (FC) in series [5] of 22.8. For the same compound, the 50% effective concentration (EC50) in series [6] was found to be 0.9 µM. Moreover, the Activity with HEK293T (human) is recorded as 87%.

Consider `O=C(/C=C(O)/C=C/c1ccccc1)/C=C/c1ccccc1`, for which the activity worked out at 104% in series [1], 109% in series [2], 97.2% in series [3] and 107% in series [4].

As to `COc1ccc(/C=C2\CC/C(=C\c3ccc(OC)c(OC)c3)C2=O)cc1OC`, the activity in series [1] worked out at 65.9%; in series [2], 88.9%; in series [3] it was 39.2%; in series [4], 55.5%; in series [7], 85.2%. In series [5], this compound came in with a fold change (FC) of 1.2. In series [6], this compound showed a 50% effective concentration (EC50) of 17.1 µM.

For `O=C(/C=C/c1ccc(F)c(F)c1)/C=C/c1ccc(F)c(F)c1`, the activity in series [1] worked out at 100%; in series [2], 103%; in series [3], 111%; in series [4], 110%.

`COc1cccc(/C=C2\CCC/C(=C\c3cccc(OC)c3)C2=O)c1`: the activity in series [1] is 60.7%; in series [2], 93.3%; in series [3], 81.5%; in series [4] it was 72.7%.

On to `O=C(/C=C/c1ccc(O)cc1)c1ccc(O)cc1`, for which the activity amounted to 89.6% in series [1], 92.7% in series [2], 68.3% in series [3] and 70.9% in series [4].

Consider `O=C1/C(=C/c2ccc(F)c(F)c2)CC/C1=C\c1ccc(F)c(F)c1`, for which the activity came to 73.1% in series [1], 71% in series [2], 59.5% in series [3] and 60.2% in series [4].

In the case of `O=C1/C(=C/c2ccccc2F)CC/C1=C\c1ccccc1F`, the activity in series [1] amounted to 75.7%; in series [2], 80%; in series [3], 72.8%; in series [4], 85.3%.

As to `COc1cccc(/C=C2\CC/C(=C\c3cccc(OC)c3)C2=O)c1`, the activity is 72.7% in series [1], 92.3% in series [2], 61.3% in series [3] and 72% in series [4].

For the compound `COc1cc(/C=C/C(=O)c2ccc(O)c(OC)c2)ccc1O`, the activity in series [1] turned out to be 115%; in series [2], 112%; in series [3], 69.6%; in series [4], 86.9%.

`O=C(/C=C(O)/C=C/c1ccc(F)c(F)c1)/C=C/c1ccc(F)c(F)c1`: the activity is 92.2% in series [1], 83.3% in series [2], 93.1% in series [3] and 89.2% in series [4].

On to `COc1ccc(/C=C/C(=O)/C=C(O)/C=C/c2ccc(OC)c(O)c2)cc1O`, for which the activity in series [1] came out at 110%; in series [2] it was 99.7%; in series [3], 113%; in series [4] it was 105%.

With `O=C1/C(=C/c2ccccc2)CCC/C1=C\c1ccccc1` [2,6-DIBENZYLIDENECYCLOHEXANONE], the activity amounted to 49.6% in series [1]; 85.8% in series [2]; 39% in series [3]; 40.6% in series [4]; 90.7% in series [7]. Besides, the fold change (FC) in series [5] came to 10.1. In series [6], this compound came in with a concentration for a half-maximal effect (EC50) of 2 µM. This compound had an Activity in the series with HEK293T (human) of 100%.

Regarding `O=C1/C(=C/c2ccccc2)CC/C1=C\c1ccccc1`, the activity amounted to 41.5% in series [1]; 82.7% in series [2]; 18.4% in series [3]; 25.3% in series [4]; 82.9% in series [7]. In series [5], this compound registered a fold change (FC) of 6.7. Besides, in series [6], a half-maximal effect (EC50) was put at 3.1 µM. In the series with HEK293T (human), this compound came in with an Activity of 83.5%.

On to `O=C1/C(=C/c2ccc(F)c(F)c2)CCC/C1=C\c1ccc(F)c(F)c1`, for which the activity in series [1] was determined as 126%; in series [2] it was 94.5%; in series [3] it was 114%; in series [4] it was 118%.

`COc1cc(/C=C2\CCC/C(=C\c3ccc(O)c(OC)c3)C2=O)ccc1O` [CYCLOVALONE]: the activity in series [1] came out at 28.9%; in series [2], 86.1%; in series [4], 21.3%; in series [7], 87.6%. In addition, the fold change (FC) in series [5] came out at 7.9. For the same compound, the response in series [6] was half-maximal at 2.6 µM (EC50).

`O=C1/C(=C/c2cccc(F)c2)CCC/C1=C\c1cccc(F)c1`: the activity in series [1] was determined as 119%; in series [2], 96.1%; in series [3] it was 104%; in series [4] it was 105%.

In the case of `COc1ccc(/C=C/C(=O)/C=C(O)/C=C/c2ccc(OC)c(OC)c2)cc1OC`, the activity was 70% in series [1], 102% in series [2], 46.5% in series [4] and 118% in series [7]. This compound also yielded a fold change (FC) in series [5] of 2.5. Also, the half-maximal effective concentration (EC50) in series [6] was 8.3 µM. The compound further showed an Activity in the series on HEK293T (human) of 41.6%.

`O=C(/C=C/c1ccccc1)/C=C/c1ccccc1`: the activity amounted to 82.7% in series [1], 93% in series [2], 77.9% in series [3] and 79.7% in series [4].
